Measured values reported in PMC3384716 (Steroids, 2012).

Columns and labels:
[1] = target: T1, PR (Homo sapiens, UniProt P06401); assay: PR reporter gene assay; assay type: cell-based
T1 sequence (P06401 165-933 limits assumed): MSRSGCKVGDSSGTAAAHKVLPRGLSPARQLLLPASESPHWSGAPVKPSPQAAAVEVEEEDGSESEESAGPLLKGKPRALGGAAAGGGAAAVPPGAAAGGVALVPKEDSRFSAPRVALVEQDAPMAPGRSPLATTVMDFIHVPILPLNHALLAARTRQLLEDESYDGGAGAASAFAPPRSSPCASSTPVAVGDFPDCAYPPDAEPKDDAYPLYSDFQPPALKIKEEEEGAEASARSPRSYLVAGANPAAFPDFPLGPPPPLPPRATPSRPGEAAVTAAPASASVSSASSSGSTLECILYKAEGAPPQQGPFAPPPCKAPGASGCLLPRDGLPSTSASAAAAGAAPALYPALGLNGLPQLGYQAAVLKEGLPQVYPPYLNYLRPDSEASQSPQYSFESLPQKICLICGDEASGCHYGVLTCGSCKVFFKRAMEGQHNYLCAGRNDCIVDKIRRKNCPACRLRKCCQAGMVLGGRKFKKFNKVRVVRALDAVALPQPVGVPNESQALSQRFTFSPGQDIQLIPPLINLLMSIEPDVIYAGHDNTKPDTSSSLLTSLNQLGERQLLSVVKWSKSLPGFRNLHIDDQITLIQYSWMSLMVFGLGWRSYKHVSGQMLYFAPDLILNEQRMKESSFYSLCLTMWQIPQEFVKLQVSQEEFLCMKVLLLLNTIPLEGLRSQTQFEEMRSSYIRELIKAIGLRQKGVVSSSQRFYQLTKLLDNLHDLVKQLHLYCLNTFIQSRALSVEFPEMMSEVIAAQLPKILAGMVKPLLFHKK

[2] = target: T2, ER (Homo sapiens, UniProt P03372); assay: ER reporter gene assay; assay type: cell-based; details: 10 μM compound, 5 nM estradiol, 24 h; % of maximal luciferase activity (100%)
T2 sequence (P03372 1-595): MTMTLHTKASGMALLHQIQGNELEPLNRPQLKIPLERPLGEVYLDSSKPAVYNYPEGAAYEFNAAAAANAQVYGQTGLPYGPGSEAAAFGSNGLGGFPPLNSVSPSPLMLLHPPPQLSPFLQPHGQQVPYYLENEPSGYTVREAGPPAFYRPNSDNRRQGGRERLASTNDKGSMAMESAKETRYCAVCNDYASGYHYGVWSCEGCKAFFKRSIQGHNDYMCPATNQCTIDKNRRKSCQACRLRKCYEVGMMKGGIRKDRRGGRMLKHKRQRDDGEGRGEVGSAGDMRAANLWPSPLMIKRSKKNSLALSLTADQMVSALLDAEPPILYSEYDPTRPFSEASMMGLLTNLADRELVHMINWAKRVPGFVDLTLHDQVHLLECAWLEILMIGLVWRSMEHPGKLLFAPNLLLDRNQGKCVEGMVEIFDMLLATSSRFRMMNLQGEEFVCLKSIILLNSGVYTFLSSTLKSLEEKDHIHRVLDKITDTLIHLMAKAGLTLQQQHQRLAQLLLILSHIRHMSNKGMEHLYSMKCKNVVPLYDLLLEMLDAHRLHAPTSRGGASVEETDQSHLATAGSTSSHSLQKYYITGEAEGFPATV

[3] = test system: endogenous PR-regulated alkaline phosphatase activity in T47D breast cancer cells; assay: Progesterone-induced alkaline phosphatase assay in T47D cells; assay type: cell-based, human; details: by 5 μM
Method in brief: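 T47D cells were moved to phenol red-free medium with 10% charcoal-dextran FBS four days ahead. Cells were seeded overnight, then treated 24 h with 2.5 nM progesterone ± test compound in DMSO. Supernatant assayed with CSPD/diethanolamine pH 9.5 buffer, 1 h at RT, luminescence (542 nm). Untreated-compound activity = 100%; ≥3 experiments, mean ± SEM.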

[4] = target: purified luciferase protein (Photinus pyralis, UniProt P08659); assay: Enzyme inhibition assay with purified luciferase protein; assay type: biochemical; details: 0.05 ng pure luciferase protein, 10 μM compound
purified luciferase protein, sequence (P08659 whole entry): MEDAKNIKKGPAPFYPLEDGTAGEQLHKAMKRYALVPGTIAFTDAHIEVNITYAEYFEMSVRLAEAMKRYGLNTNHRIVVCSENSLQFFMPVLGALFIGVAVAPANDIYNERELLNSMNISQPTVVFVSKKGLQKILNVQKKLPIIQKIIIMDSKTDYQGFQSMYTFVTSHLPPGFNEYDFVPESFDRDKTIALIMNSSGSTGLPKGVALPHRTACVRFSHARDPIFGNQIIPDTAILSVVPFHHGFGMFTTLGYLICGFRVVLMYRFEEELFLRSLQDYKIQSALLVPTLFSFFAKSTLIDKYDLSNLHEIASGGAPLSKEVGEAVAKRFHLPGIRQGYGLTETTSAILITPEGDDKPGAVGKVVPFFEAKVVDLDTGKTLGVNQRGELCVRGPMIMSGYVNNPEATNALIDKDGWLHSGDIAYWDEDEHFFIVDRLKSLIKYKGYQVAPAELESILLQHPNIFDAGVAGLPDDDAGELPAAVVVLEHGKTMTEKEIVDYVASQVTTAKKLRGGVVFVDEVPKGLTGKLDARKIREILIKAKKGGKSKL
Method in brief: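 Purified firefly luciferase was used at a final 0.01 ng/μl in OneGlo buffer, with test compound diluted to 10 μM in buffer. After adding BrightGlo luciferase reagent, samples were held 5 min and luminescence measured.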

[5] = target: T3, alkaline phosphatase (AlkP) (Homo sapiens, UniProt P05186); assay: Direct alkaline phosphatase inhibition in cell lysates; assay type: biochemical; details: lysates of progesterone-treated cells, 10 μM compound, 15 minutes
T3 sequence (P05186 18-524): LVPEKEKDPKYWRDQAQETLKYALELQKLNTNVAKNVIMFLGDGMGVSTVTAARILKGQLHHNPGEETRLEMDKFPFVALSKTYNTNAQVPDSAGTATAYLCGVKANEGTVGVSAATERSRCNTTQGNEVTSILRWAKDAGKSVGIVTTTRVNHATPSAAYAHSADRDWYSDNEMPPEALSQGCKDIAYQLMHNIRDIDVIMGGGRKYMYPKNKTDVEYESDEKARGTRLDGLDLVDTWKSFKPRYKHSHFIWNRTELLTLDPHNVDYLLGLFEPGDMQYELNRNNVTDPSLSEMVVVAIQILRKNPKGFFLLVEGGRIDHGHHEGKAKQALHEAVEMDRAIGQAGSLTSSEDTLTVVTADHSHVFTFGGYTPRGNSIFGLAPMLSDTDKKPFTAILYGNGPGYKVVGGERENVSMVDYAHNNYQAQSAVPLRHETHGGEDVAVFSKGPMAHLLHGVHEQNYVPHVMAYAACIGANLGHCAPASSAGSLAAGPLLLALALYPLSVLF
Method in brief: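 Lysates of cells given 2.5 nM progesterone to induce AlkP were aliquoted and exposed to 10 μM test compound for 15 min. Then added: buffer of 100 mM diethanolamine pH 9.5, 1 mM MgCl2, 0.4 mM CSPD chemiluminescent substrate and 1X Emerald II enhancer. After 1 h at room temperature, luminescence was read.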

[6] = test system: alkaline phosphatase mRNA; assay: qRT-PCR of progesterone-induced alkaline phosphatase mRNA; assay type: cell-based, human; details: 10 nM P, 24 h
[7] = test system: pS2 mRNA; assay: qRT-PCR of 17β-estradiol-induced pS2 mRNA; assay type: cell-based; details: 2 hours; compound 51 at 5 μM
[8] = target: T4, purified full length recombinant human PR-B (Homo sapiens, UniProt P06401); assay: Competitive radiometric receptor binding assay
T4 sequence (P06401 1-933): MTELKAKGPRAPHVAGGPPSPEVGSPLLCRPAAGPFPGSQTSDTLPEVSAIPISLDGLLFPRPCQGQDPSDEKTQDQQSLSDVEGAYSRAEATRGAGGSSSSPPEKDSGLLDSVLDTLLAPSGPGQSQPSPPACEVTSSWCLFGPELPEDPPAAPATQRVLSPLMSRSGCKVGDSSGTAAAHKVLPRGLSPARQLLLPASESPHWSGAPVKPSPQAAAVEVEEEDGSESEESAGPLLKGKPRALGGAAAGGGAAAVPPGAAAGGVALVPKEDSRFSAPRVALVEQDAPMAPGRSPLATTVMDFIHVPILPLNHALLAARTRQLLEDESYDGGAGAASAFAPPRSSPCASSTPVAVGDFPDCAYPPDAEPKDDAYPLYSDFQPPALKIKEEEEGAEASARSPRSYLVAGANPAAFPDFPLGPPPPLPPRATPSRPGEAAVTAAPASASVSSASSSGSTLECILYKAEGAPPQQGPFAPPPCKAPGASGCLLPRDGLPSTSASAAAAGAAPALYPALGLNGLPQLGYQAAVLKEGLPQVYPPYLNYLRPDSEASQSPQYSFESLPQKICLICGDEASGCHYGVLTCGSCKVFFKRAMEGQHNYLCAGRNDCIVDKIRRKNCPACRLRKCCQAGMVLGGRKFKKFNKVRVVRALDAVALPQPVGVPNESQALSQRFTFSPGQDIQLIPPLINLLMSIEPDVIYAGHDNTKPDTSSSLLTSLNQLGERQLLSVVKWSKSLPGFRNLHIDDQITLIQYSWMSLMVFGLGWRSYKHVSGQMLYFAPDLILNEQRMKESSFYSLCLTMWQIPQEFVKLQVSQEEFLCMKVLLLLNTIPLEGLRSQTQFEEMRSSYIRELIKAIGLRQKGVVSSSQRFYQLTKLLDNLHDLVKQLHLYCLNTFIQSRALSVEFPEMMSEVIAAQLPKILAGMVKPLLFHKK

## CCC(CC)CSc1nc2c([nH]1)c(=S)n(C)c(=O)n2C [Compound 51, 6-thio-8-(2-ethylbutyl)thiotheophylline]
[1]; concentrations of 30 μM and higher
  agonist activity: no observed agonist activity
[1]; same T47D cells, same MMTV-luciferase reporter
  fold more potent inhibitor of PR than GR: 6.1 fold
[2]
  Reporter Assay (% Activity) ER: 54%
[3]
  inhibition of progesterone-induced AlkP activity at 5 μM: complete inhibition
[4]
  direct inhibition of luciferase enzymatic activity: did not inhibit
[5]
  direct inhibition of alkaline phosphatase activity in lysates: failed to significantly inhibit activity
[6]; 5 μM compound
  inhibition of progesterone induction of AlkP mRNA: 74%
[6]; 10 μM compound
  inhibition of progesterone induction of AlkP mRNA (in words): completely blocked
[7]
  effect on 17β-estradiol induction of pS2 mRNA: no effect
[8]; 10 nM tritiated R5020, 10 nM PR-B, 18-24 h at 0°C
  fold weaker binding to PR than R5020: 4,700 fold
[8]; at functionally significant concentrations
  ability to compete with radio-labeled R5020 for binding to PR: little or no ability to compete
